We go through 14 molecules from ChEMBL document CHEMBL3792368, “Design, synthesis, and in vitro and biological evaluation of potent amino acid-derived thiol inhibitors of the metallo-β-lactamase IMP-1” (Eur J Med Chem, 2016).

Broadly, the Ki is the equilibrium dissociation constant of an inhibitor or competing ligand from its target. Read a low Ki as a stronger hold on the target.

The subject of test [1] is Pseudomonas aeruginosa. In words: Competitive inhibition of Pseudomonas aeruginosa 101/1477 IMP-1 expressed in Escherichia coli BL21(DE3) using benzylpenicillin as substrate assessed as residual activity measured for 5 mins by UV multiplate spectrophotometry. Summed up:
(§1)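 IMP-1 lacking the first 21 signal-peptide residues, expressed and purified by a previously published protocol. Kinetic assays were run at pH 7 and read out as residual enzyme activity. The chromogenic cephalosporin CENTA was not used as substrate because thiol inhibitors react with it.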

Test [2] deals with Pseudomonas aeruginosa. In words: Uncompetitive inhibition of Pseudomonas aeruginosa 101/1477 IMP-1 expressed in Escherichia coli BL21(DE3) using benzylpenicillin as substrate assessed as residual activity measured for 5 mins by UV multiplate spectrophotometry. The gist of the method: as §1
The nature of test [3]: Competitive inhibition of IMP-1 (unknown origin).
For test [4], the system named is Escherichia coli BL21. Kind of test: Inhibition of IMP-1 in Escherichia coli BL21 assessed as imipenem MIC at 50 mM (reference value: 2 ug/ml).
Test [5] relates to Enterobacter cloacae. In words: Inhibition of IMP-4 in Enterobacter cloacae ECL1 assessed as imipenem MIC at 50 mM (reference value: 1.5 ug/ml).
Test [6] relates to Enterobacter cloacae. Kind of test: Inhibition of IMP-4 in Enterobacter cloacae ECL2 co-expressing TEM1 assessed as imipenem MIC at 50 mM (reference value: 0.5 ug/ml).
Test [7] concerns Enterobacter cloacae. Kind of test: Inhibition of IMP-4 in Enterobacter cloacae ECL2 co-expressing TEM1 assessed as reduction in imipenem MIC at 50 mM.
Test [8] concerns Escherichia coli BL21. In words: Inhibition of IMP-1 in Escherichia coli BL21 assessed as reduction of imipenem MIC at 50 mM relative to control.
Test [9] has as its system Enterobacter cloacae. In words: Inhibition of IMP-4 in Enterobacter cloacae ECL1 assessed as reduction of imipenem MIC at 50 mM relative to control.

Active and inactive are the calls of the source. The rule behind the calls is not given here.

For the molecule `O=C(CCS)N[C@@H](Cc1ccc(OCc2ccccc2)cc1)C(=O)O`, the Kic in the test with Pseudomonas aeruginosa [1] worked out at 9.39 µM. For the same molecule, the Kiuc with Pseudomonas aeruginosa [2] was above 1 mM.

Consider `O=C(CCS)N[C@@H](Cc1c[nH]c2ccccc12)C(=O)O`, for which, in the test with Pseudomonas aeruginosa [1], the Kic stood at 5.02 µM. For the same molecule, in the test with Pseudomonas aeruginosa [2], the Kiuc is above 1 mM.

In test [3], `O=C(CCS)N[C@H](Cc1ccccc1)C(=O)O` registered a Ki of 88 nM.

In the case of `O=C(CCCS)N[C@@H](Cc1ccc(O)cc1)C(=O)O`, the Kic in the test with Pseudomonas aeruginosa [1] worked out at 5.63 µM. Also, in the test with Pseudomonas aeruginosa [2], the Kiuc is above 1 mM.

Take `O=C(CS)N[C@@H](Cc1ccc(OCc2ccccc2)cc1)C(=O)O`: the Kic in the test with Pseudomonas aeruginosa [1] was 0.086 µM. Moreover, the Kiuc in the test on Pseudomonas aeruginosa [2] was above 1 mM. In addition, the results for the MIC in the test with Escherichia coli BL21 [4], in the test with Enterobacter cloacae [5] and with Enterobacter cloacae [6] were 0.38 µg/mL, 0.38 µg/mL and 0.5 µg/mL, respectively. Further, in the test on Enterobacter cloacae [7], the inhibition result was “inactive”. For the same molecule, the fold change (FC) in the test on Escherichia coli BL21 [8] came to 5.2; in the test with Enterobacter cloacae [9], 3.9.

Turning to `O=C(CCS)N[C@@H](Cc1ccccc1)C(=O)O`, the Kic in the test with Pseudomonas aeruginosa [1] stood at 1.45 µM. Moreover, in the test on Pseudomonas aeruginosa [2], the Kiuc turned out to be 0.0602 mM.

With `O=C(CCS)N[C@@H](Cc1ccc(O)cc1)C(=O)O`, the Kic in the test on Pseudomonas aeruginosa [1] worked out at 5.18 µM. In addition, in the test on Pseudomonas aeruginosa [2], the Kiuc was above 1 mM.

For `O=C(CCCS)N[C@@H](Cc1ccc(OCc2ccccc2)cc1)C(=O)O`, the Kic in the test with Pseudomonas aeruginosa [1] turned out to be 5.85 µM. Moreover, the Kiuc in the test on Pseudomonas aeruginosa [2] was above 1 mM.

Turning to `O=C(CS)N[C@@H](Cc1ccc(O)cc1)C(=O)O`, the Kic with Pseudomonas aeruginosa [1] turned out to be 4.55 µM. Besides, in the test with Pseudomonas aeruginosa [2], the Kiuc was above 1 mM.

Turning to `O=C(CCCS)N[C@@H](Cc1ccccc1)C(=O)O`, the Kic with Pseudomonas aeruginosa [1] stood at 2.82 µM. For the same molecule, in the test with Pseudomonas aeruginosa [2], the Kiuc is above 1 mM.

As to `O=C(CS)N[C@@H](Cc1ccccc1)C(=O)O`, in the test with Pseudomonas aeruginosa [1], the Kic came out at 0.25 µM. The Kiuc in the test on Pseudomonas aeruginosa [2] is above 1 mM.

For `O=C(CS)N[C@@H](Cc1c[nH]c2ccccc12)C(=O)O`, in the test on Pseudomonas aeruginosa [1], the Kic worked out at 0.47 µM. Further, the Kiuc with Pseudomonas aeruginosa [2] is above 1 mM.

Take `O=C(CCCS)N[C@@H](Cc1c[nH]c2ccccc12)C(=O)O`: in the test on Pseudomonas aeruginosa [1], the Kic amounted to 8.62 µM. Further, the Kiuc in the test on Pseudomonas aeruginosa [2] is above 1 mM.

Regarding `CC(=O)SCC(=O)O`, the Kic with Pseudomonas aeruginosa [1] stood at 0.32 µM. For the same molecule, in the test on Pseudomonas aeruginosa [2], the Kiuc came to 0.00264 mM.
